Molecules are shown by their SMILES.

The nature of data set [1]: (§1) AUC (0 to 8 hrs) in mouse at 1 mg/kg, po administered via cassette dose by LC-MS/MS analysis. It is filed as ADME, organism-based. Also on record: time < 8 hr, dose 1 mg/kg, route oral. The note with it: in vivo. In short, it runs like this:
(§2)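 Cassette oral dosing of mice at 1 mg/kg. Blood was sampled after dosing and centrifuged to give plasma. Plasma was deproteinized with acetonitrile containing internal standard, centrifuged, diluted with LC mobile phase and centrifuged again for analysis. Values are means of three determinations.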

The nature of data set [2]: Oral bioavailability in mouse at 1 mg/kg administered via cassette dose by LC-MS/MS analysis. It is filed as ADME, organism-based. The note with it: in vivo. In short, it runs like this: as §2
Data set [3] in a line: Cmax in Balb/c mouse at 30 mg/kg, po. It is filed as ADME, organism-based. Also on record: dose 30 mg/kg, route oral. The following applies: in vivo. Put shortly: (§3)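 Male Balb/c mice, 7 weeks old, received intradermal ear injection of recombinant mouse IL-23 (500 ng/10 μL PBS) under isoflurane. Compound was suspended in 0.5% methylcellulose and given orally at 3, 10 or 30 mg/kg, 30 min before and 8 h after IL-23. Plasma concentration was measured in parallel with the PD assay, giving Cmax and […].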

In data set [4] the test system is Mus musculus. In words: Drug uptake in po dosed Balb/c mouse. It is filed as ADME, organism-based. The following applies: in vivo. Put shortly:
as §3

A short description of data set [5]: Cmax in Balb/c mouse at 3 mg/kg, po. Also on record: dose 3 mg/kg, route oral. The data set is classed as ADME, organism-based. The note with it: in vivo. In short, it runs like this: as §3
A short description of data set [6]: AUC (0 to 24 hrs) in Balb/c mouse at 3 mg/kg, po. It is filed as ADME, organism-based. Also on record: dose 3 mg/kg, time < 24 hr, route oral. The note with it: in vivo. Put shortly: (§4)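 Male Balb/c mice, 7 weeks old, received 3, 10 or 30 mg/kg orally as a suspension in 0.5% methylcellulose. Dosing was 30 min before and 8 h after intradermal ear injection of recombinant mouse IL-23 (500 ng in 10 μL PBS). Plasma drug levels were measured alongside this PD study, and AUC was taken over 0–24 h.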

Data set [7] concerns Mus musculus. In words: Effect on IFNgamma expression in po dosed Balb/c mouse measured after 24 hrs by qRT-PCR analysis. The data set is classed as ADME, organism-based. The following applies: in vivo. For orientation: In qPCR the cycle at which signal appears reflects the starting amount.
For data set [8], the species on record is Mus musculus. In words: animal or person. The note with it: Balb/c, po.
Data set [9] is described as follows: AUC (0 to 24 hrs) in Balb/c mouse at 30 mg/kg, po. The following applies: in vivo. Also on record: time < 24 hr, dose 30 mg/kg, route oral. It is filed as ADME, organism-based. Put shortly: as §4
Data set [10] can be described thus: Cmax in Balb/c mouse at 10 mg/kg, po. The following applies: in vivo. The data set is classed as ADME, organism-based. Also on record: dose 10 mg/kg, route oral. In short, it runs like this: as §3
Data set [11] in a line: AUC (0 to 24 hrs) in Balb/c mouse at 10 mg/kg, po. The data set is classed as ADME, organism-based. Also on record: time < 24 hr, dose 10 mg/kg, route oral. The following applies: in vivo. In short, it runs like this:
as §4

Data set [12] has as its system Mus musculus. Described as §1. The data set is classed as ADME, organism-based. The note with it: in vivo, 8 h. Also on record: time < 8 hr, dose 1 mg/kg, route oral. Put shortly:
as §2

As usually defined, the AUC(0-t) is exposure summed from dosing to a finite time, without extrapolation to infinity. As a reminder, the bioavailability is dose-corrected exposure relative to a reference, in per cent. A high value points to much systemic uptake. Turning to `COc1ccc2c(c1)CCN(C(=O)CCCC(N)=O)[C@H]2C(=O)Nc1cc(F)c([Si](C)(C)C)c(F)c1`, in data set [1], the area under the curve AUC(0-t) at 8 h was found to be 92 ng·h/mL. Moreover, the bioavailability in data set [2] worked out at 14%.
The term Cmax denotes the peak of the concentration-time curve. Broadly, the ED50 is the midpoint of the dose-response relation. Consider `COc1ccc2c(c1)CCN(C(=O)CCCC(=O)O)[C@H]2C(=O)Nc1cc(F)c([Si](C)(C)C)c(F)c1`, for which the Cmax came out at 19000 ng/mL in data set [3], 1630 ng/mL in data set [5] and 7720 ng/mL in [10]. In data set [1], this molecule displayed an AUC(0-t) at 8 h of 6890 ng·h/mL. In the data set on Mus musculus [4], the Drug uptake result is “Dose-dependent effect”. Further, the AUC(0-t) at 24 h amounted to 10700 ng·h/mL in data set [6], 159000 ng·h/mL in data set [9] and 48000 ng·h/mL in [11]. The Activity result in the data set on Mus musculus [7] is on record as “Non-Toxic”. The same molecule gave an ED50 in the data set listed under Mus musculus [8] of 2.8 mg/kg. In data set [2], this molecule came in with a bioavailability of 94%.
Take `COc1ccc2c(c1)OCCN(C(=O)c1cc(O)no1)[C@H]2C(=O)Nc1cc(F)c([Si](C)(C)C)c(F)c1`: the AUC(0-t) at 8 h in data set [1] amounted to 29.5 ng·h/mL. This molecule returned a bioavailability in [2] of 9%.
For `COc1ccc2c(c1)CCN(C(=O)CC(C)(C)CC(=O)O)[C@H]2C(=O)Nc1cc(F)c([Si](C)(C)C)c(F)c1`, in that order: 2270 ng·h/mL and 40%.
For `COc1ccc2c(c1)CCN(C(=O)CCCCC(=O)O)[C@H]2C(=O)Nc1cc(F)c([Si](C)(C)C)c(F)c1`, in that order: 1030 ng·h/mL and 84%.
Taken in the same sequence, the figures for `COc1ccc2c(c1)CCN(C(=O)c1cc(O)no1)[C@H]2C(=O)Nc1cc(F)c([Si](C)(C)C)c(F)c1` were 200 ng·h/mL and 11%.
Molecule `COc1ccc2c(c1)CCN(C(=O)CC1SC(=O)NC1=O)[C@H]2C(=O)Nc1cc(F)c([Si](C)(C)C)c(F)c1` (stereo not given in full) registered an AUC(0-t) at 8 h in data set [1] of 120 ng·h/mL. In data set [2], this molecule registered a bioavailability of 13%.
In the case of `COc1ccc([C@H](C(=O)Nc2cc(F)c([Si](C)(C)C)c(F)c2)N(C)C(=O)CCC(=O)O)cc1`, the AUC(0-t) at 8 h in data set [1] worked out at 162 ng·h/mL. The bioavailability in data set [2] was 8.5%.
Broadly, the AUC is concentration integrated over time. Read a low AUC as less exposure. The molecule `COc1ccc([C@H](C(=O)Nc2cc(F)c([Si](C)(C)C)c(F)c2)N(C)C(=O)c2cc(O)no2)cc1` displayed an AUC in the data set with Mus musculus [12] of 374 ng·h/mL. In data set [2], this molecule gave a bioavailability of 18%.
`COc1ccc2c(c1)CCN(C(=O)CC(C)CC(=O)O)[C@H]2C(=O)Nc1cc(F)c([Si](C)(C)C)c(F)c1` (stereo not given in full): the AUC(0-t) at 8 h in [1] was determined as 2500 ng·h/mL. Further, the bioavailability in data set [2] amounted to 65%.
For `COc1ccc2c(c1)CCN(C(=O)CCC(=O)O)[C@H]2C(=O)Nc1cc(F)c([Si](C)(C)C)c(F)c1`, the AUC(0-t) at 8 h in data set [1] was 2500 ng·h/mL. Further, the bioavailability in [2] turned out to be 51%.
Taken in the same sequence, the figures for `COc1ccc2c(c1)CCN(C(=O)/C=C/C(=O)O)[C@H]2C(=O)Nc1cc(F)c([Si](C)(C)C)c(F)c1` were 619 ng·h/mL and 51%.
For `COc1ccc2c(c1)CCN(C(=O)CC(C)(O)CC(=O)O)[C@H]2C(=O)Nc1cc(F)c([Si](C)(C)C)c(F)c1` (stereo not given in full), in that order: 159 ng·h/mL and 34%.

The values above are taken from ChEMBL document CHEMBL4177746, “Discovery of orally efficacious RORγt inverse agonists. Part 2: Design, synthesis, and biological evaluation of novel tetrahydroisoquinoline derivatives” (Bioorg Med Chem, 2018).
